Experimental data taken from ChEMBL document CHEMBL1153389, “Identification of novel antibacterial peptides by chemoinformatics and machine learning” (2009).

Assays:
Assay type in all cases: functional
[1] = test system: Enterococcus faecalis; test: Antimicrobial activity against vancomycin-resistant Enterococcus faecalis f43559 (VanB) isolate after overnight incubation by broth microdilution method
How it was run: (§1)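 Modified broth microdilution in polypropylene 96-well plates with Mueller-Hinton (MH) medium. Bulk-synthesized peptides were serially diluted at 10-fold final strength in 0.01% acetic acid with 0.2% BSA, then added 1:10 to MH. Inoculum came from an overnight culture at a final (2-7) × 10^5 CFU/mL. Plates were incubated overnight at 37 °C. MIC was the lowest concentration with no visible growth.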

[2] = test system: Enterococcus faecium; test: Antimicrobial activity against vancomycin-resistant Enterococcus faecium mic80(VanA) isolate after overnight incubation by broth microdilution method; how it was run: as §1
[3] = test system: Pseudomonas aeruginosa; test: Antimicrobial activity against Pseudomonas aeruginosa LES400 after overnight incubation by broth microdilution method; how it was run: as §1
[4] = test system: Stenotrophomonas maltophilia; test: Antimicrobial activity against Pseudomonas maltophilia ATCC 13637 after overnight incubation by broth microdilution method
How it was run: (§2)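 Modified broth microdilution. Peptides are serially diluted in 0.01% acetic acid with 0.2% BSA at 10-fold the final concentration, then added to MH medium in polypropylene plates. Bacteria from an overnight culture are added to a final (2-7) × 10^5 CFU/mL. Plates are incubated overnight at 37 °C. MIC is the lowest concentration with no visible growth.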

[5] = test system: Staphylococcus aureus; test: Antimicrobial activity against Staphylococcus aureus ATCC 25923 after overnight incubation by broth microdilution method; how it was run: as §1
[6] = test system: Enterobacter cloacae; test: Antimicrobial activity against class C chromosomal beta lactamase expressing Enterobacter cloacae 218R after overnight incubation by broth microdilution method; how it was run: as §2
[7] = test system: Enterococcus faecalis; test: Antimicrobial activity against vancomycin-resistant Enterococcus faecalis w6190(VanA) isolate after overnight incubation by broth microdilution method; how it was run: as §1
[8] = test system: Staphylococcus aureus; test: Antimicrobial activity against methicillin-resistant Staphylococcus aureus C623 after overnight incubation by broth microdilution method; how it was run: as §1
[9] = test system: Klebsiella pneumoniae; test: Antimicrobial activity against extended-spectrum beta-lactamase-resistant Klebsiella pneumoniae 61962 after overnight incubation by broth microdilution method; how it was run: as §1
[10] = test system: Enterococcus faecium; test: Antimicrobial activity against vancomycin-resistant Enterococcus faecium t62764(VanB) isolate after overnight incubation by broth microdilution method; how it was run: as §1
[11] = test system: Pseudomonas aeruginosa; test: Antimicrobial activity against Pseudomonas aeruginosa H1030 after overnight incubation by broth microdilution method; how it was run: as §1
[12] = test system: Pseudomonas aeruginosa; test: Antimicrobial activity against Pseudomonas aeruginosa H1001 expressing luciferase gene assessed as ratio antimicrobial IC50 for drug to Bac2A peptide by luminescence assay
How it was run: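 Peptides are made by SPOT synthesis on cellulose, cleaved, and the spots placed in plate wells. Overnight P. aeruginosa H1001 (fliC::luxCDABE) is diluted 1:500 in 100 mM Tris-HCl pH 7.3 with 20 mM glucose and added to the wells. After 30 min, serial dilutions (8 rows) are made. Luminescence is read at 4 h. IC50 is taken from a sigmoid fit and expressed relative to Bac2A run in the same series.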

[13] = test system: Enterococcus faecalis; test: Antimicrobial activity against Enterococcus faecalis ATCC 29212 after overnight incubation by broth microdilution method; how it was run: as §2
[14] = test system: Pseudomonas aeruginosa; test: Antimicrobial activity against Pseudomonas aeruginosa H103 after overnight incubation by broth microdilution method; how it was run: as §2
[15] = test system: Klebsiella pneumoniae; test: Antimicrobial activity against extended-spectrum beta-lactamase-resistant Klebsiella pneumoniae 63575 after overnight incubation by broth microdilution method; how it was run: as §1
[16] = test system: Escherichia coli; test: Antimicrobial activity against extended-spectrum beta-lactamase producing Escherichia coli 64771 after overnight incubation by broth microdilution method; how it was run: as §2
[17] = test system: Escherichia coli; test: Antimicrobial activity against extended-spectrum beta-lactamase producing Escherichia coli 63103 after overnight incubation by broth microdilution method; how it was run: as §2
[18] = test system: Pseudomonas aeruginosa; test: Antimicrobial activity against Pseudomonas aeruginosa H1027 after overnight incubation by broth microdilution method; how it was run: as §2

Substance | Ratio IC50 [12] | further results
H-AIRRWRIRK-OH | 4.62 | MIC [1]: > 217 µM; MIC [2]: 108 µM; MIC [3]: > 217 µM; MIC [4]: 108 µM; MIC [5]: 54 µM; MIC [6]: 108 µM; MIC [7]: > 217 µM; MIC [8]: 54 µM; MIC [9]: > 217 µM; MIC [10]: 14 µM; MIC [11]: > 217 µM; MIC [13]: > 217 µM; MIC [14]: > 217 µM; MIC [15]: > 217 µM; MIC [16]: 108 µM; MIC [17]: 108 µM; MIC [18]: 217 µM
H-AWRFKNIRK-OH | 9.2 | MIC [1]: > 223 µM; MIC [2]: > 223 µM; MIC [3]: > 223 µM; MIC [4]: > 223 µM; MIC [5]: 223 µM; MIC [6]: > 223 µM; MIC [7]: > 223 µM; MIC [8]: > 223 µM; MIC [9]: > 223 µM; MIC [10]: 223 µM; MIC [11]: > 223 µM; MIC [13]: > 223 µM; MIC [14]: > 223 µM; MIC [15]: > 223 µM; MIC [16]: 223 µM; MIC [17]: > 223 µM; MIC [18]: 111 µM
H-KRFWIWFWR-OH | 3.04 | –
H-KRIMKLKMR-OH | 6.5 | MIC [1]: > 226 µM; MIC [2]: > 226 µM; MIC [3]: > 226 µM; MIC [4]: > 226 µM; MIC [5]: > 226 µM; MIC [6]: > 226 µM; MIC [7]: > 226 µM; MIC [8]: > 226 µM; MIC [9]: > 226 µM; MIC [10]: > 226 µM; MIC [11]: > 226 µM; MIC [13]: > 226 µM; MIC [14]: > 226 µM; MIC [15]: > 226 µM; MIC [16]: > 226 µM; MIC [17]: > 226 µM; MIC [18]: > 226 µM
H-KRKIWWWIR-OH | 0.28 | –
H-KRKLIRWWW-OH | 0.23 | –
H-KRRRIWWWK-OH | 0.4 | –
H-KRWLTWRFR-OH | 0.54 | –
H-KRWRWWRWW-OH | 0.28 | –
H-KRWVWYRYW-OH | 0.54 | –
H-KRWWIRWWR-OH | 0.21 | –
H-KRWWIWRIR-OH | 0.35 | –
H-KRWWKWIRW-OH | 0.04 | –
H-KRWWKWWRR-OH | 0.13 | –
H-KRWWRKWWR-OH | 0.15 | –
H-KRWWWVWKR-OH | 0.36 | –
H-KRWWWWRFR-OH | 0.24 | –
H-KRWWWWWKR-OH | 0.22 | –
H-KWRRWKRWW-OH | 0.15 | –
H-KWWKIWWKR-OH | 0.2 | –
H-KWWLVWKRK-OH | 0.23 | –
H-KWWRWWRKW-OH | 0.2 | –
H-LRFILWWKR-OH | 0.88 | –
H-LRWRWWKIK-OH | 0.26 | –

Substance | Ratio IC50 [12] | further results
H-LVFRKYWKR-OH | 0.99 | –
H-MINRVRLRW-OH | 2.77 | –
H-NKTGYRWRN-OH | 8.33 | –
H-NQKWSGRRR-OH | 7.97 | –
H-NRRNGQMRR-OH | 8.41 | –
H-QRNKGLRHH-OH | 8.76 | –
H-RGKYIRWRK-OH | 3.83 | –
H-RGRRQIGKF-OH | 8.51 | –
H-RGRTSNWKM-OH | 7.07 | –
H-RHWKTWWKR-OH | 0.95 | –
H-RIKRWWWWR-OH | 0.31 | –
H-RIKVIWWWR-OH | 0.51 | –
H-RIWYWYKRW-OH | 0.36 | –
H-RKIWWWRIR-OH | 0.59 | –
H-RKRTKVTWI-OH | 5.11 | –
H-RKRWLWRWW-OH | 0.25 | –
H-RKVRWKIRV-OH | 0.32 | –
H-RKWMGRFLM-OH | 4.38 | –
H-RKWRWRWLK-OH | 0.31 | –
H-RKWWRWWRW-OH | 0.31 | –
H-RLKKVRWWW-OH | 0.34 | –
H-RLVHWIRRV-OH | 2.62 | –
H-RNKFGGNWR-OH | 25 | –
H-RQNGVWRVF-OH | 8.26 | –

Substance | Ratio IC50 [12] | further results
H-RRFKKWYWY-OH | 0.26 | –
H-RRIRRVRWG-OH | 8.22 | –
H-RRIWRWWWW-OH | 0.68 | –
H-RRKWWWRWW-OH | 0.27 | –
H-RRMGNGGFR-OH | 8.71 | –
H-RRMKKLRRK-OH | 4.22 | –
H-RRRKTWYWW-OH | 0.32 | –
H-RRRKWWIWG-OH | 0.57 | –
H-RRRKWWIWW-OH | 0.18 | –
H-RRRWWWIIV-OH | 0.85 | –
H-RRVQRGKWW-OH | 6.3 | –
H-RRWFVKWWY-OH | 0.52 | –
H-RRWWHLWRK-OH | 0.38 | –
H-RRWWMRWWV-OH | 0.33 | –
H-RSGKKRWRR-OH | 6.5 | –
H-RVFVKIRMK-OH | 0.72 | –
H-RVKTWRVRT-OH | 5.66 | –
H-RVRWWKKRW-OH | 0.27 | –
H-RVWFKRRWW-OH | 0.26 | –
H-RVWRNGYSR-OH | 10.24 | –
H-RWFRWWKRW-OH | 0.26 | –
H-RWIGVIIKY-OH | 2.24 | –
H-RWILWWWRI-OH | 25 | –
H-RWKIFIRWW-OH | 1.82 | –

Substance | Ratio IC50 [12] | further results
H-RWKMWWRWV-OH | 0.24 | –
H-RWLVLRKRW-OH | 0.53 | –
H-RWMVSKIWY-OH | 25 | –
H-RWRGIVHIR-OH | 4.93 | –
H-RWRIKFKRW-OH | 0.26 | –
H-RWRIKRWWW-OH | 0.12 | –
H-RWRRKWWWW-OH | 0.39 | –
H-RWRRWKWWW-OH | 0.4 | –
H-RWRWKRWWW-OH | 0.25 | –
H-RWRWWIKII-OH | 0.46 | –
H-RWRWWKRWY-OH | 0.2 | –
H-RWWIRKWWR-OH | 0.21 | –
H-RWWLKIRKW-OH | 0.18 | –
H-RWWRKWWIR-OH | 0.24 | –
H-RWWRWRKWW-OH | 0.28 | –
H-RWYRKRWSW-OH | 0.7 | –
H-SFNWKRSGK-OH | 25 | –
H-SKNVRTWRQ-OH | 7.06 | –
H-SSGVRWSWR-OH | 8.16 | –
H-SWYRTRKRV-OH | 6.66 | –
H-TRGWSLGTR-OH | 12.15 | –
H-TRKVWWWRW-OH | 0.76 | –
H-VKRYYWRWR-OH | 1.23 | –
H-VLVKKRRRR-OH | 12.48 | –

Substance | Ratio IC50 [12] | further results
H-VRIVRVRIR-OH | 2.22 | –
H-VSGNWRGSR-OH | 8.54 | –
H-VVLKIVRRF-OH | 25 | MIC [1]: > 241 µM; MIC [2]: 241 µM; MIC [3]: > 241 µM; MIC [4]: 60 µM; MIC [5]: 241 µM; MIC [6]: 241 µM; MIC [7]: > 241 µM; MIC [8]: 241 µM; MIC [9]: > 241 µM; MIC [10]: 60 µM; MIC [11]: > 241 µM; MIC [13]: 241 µM; MIC [14]: > 241 µM; MIC [15]: > 241 µM; MIC [16]: 241 µM; MIC [17]: > 241 µM; MIC [18]: 241 µM
H-WGGHKRRGW-OH | 6.19 | –
H-WGKRRGWNT-OH | 7.91 | –
H-WGRGGWTNR-OH | 25 | –
H-WGRTRWSSR-OH | 9.64 | –
H-WHGGQKWRK-OH | 8.5 | –
H-WHGVRWWKW-OH | 2.5 | –
H-WHYRSQVGR-OH | 6.65 | –
H-WIRKRSRIF-OH | 3.39 | –
H-WKRWKWWKR-OH | 0.25 | –
H-WKRWRWIRW-OH | 0.28 | –
H-WRFKVLRQR-OH | 7.08 | –
H-WRNRKVVWR-OH | 6.79 | –
H-WRRWWKWWR-OH | 0.23 | –
H-WRWRWWKRW-OH | 0.28 | –
H-WRWWKWWRR-OH | 0.23 | –
H-WRWWWKKWR-OH | 0.19 | –
H-WRWYWWKKR-OH | 0.22 | –
H-WSQNVRTRI-OH | 5.71 | –
H-WVKVWKYTW-OH | 5.64 | –
H-WVRFVYRYW-OH | 2.15 | –
H-YQRLFVRIR-OH | 25 | –
